In ChEMBL document CHEMBL4665698, “Triple-Negative Breast Cancer Cells Exhibit Differential Sensitivity to Cardenolides from Calotropis gigantea” (J Nat Prod, 2020):
Activity calls are given as the source filed them. The calls are words filed in the database; no cut-off is given here.

How the values were obtained:
[1] = Selectivity index, ratio of IC50 for human MDA-MB-231 cells to IC50 for human BT-549 cells; format: functional
[2] = Inhibition of porcine cerebral cortex Na+/K+-ATPase after 15 mins by ADP-Glo reagent based assay; parameters: species or system Sus scrofa
Hs-578T = assay: Cytotoxicity against human Hs-578T cells assessed as reduction in cell viability after 48 hrs by SRB assay; format: functional, cell-based
Outline: (§1)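 Cells exposed to compounds for 48 h; growth inhibition and cytotoxicity read by sulforhodamine B staining. Concentration-response curves fit by four-parameter non-linear regression; IC50 is the concentration giving 50% reduction in cell density versus DMSO vehicle. Cells grown at 37 °C, 5% CO2 (Hs578T in DMEM with 10% FBS and 50 µg/mL gentamicin).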

BT-549 [3] = assay: Cytotoxicity against human BT-549 cells assessed as reduction in cell viability after 48 hrs by SRB assay; format: functional, cell-based; details: BT-549, 48 h; outline: as §1
MDA-MB-231 [4] = assay: Cytotoxicity against human MDA-MB-231 cells assessed as reduction in cell viability after 48 hrs by SRB assay; format: functional, cell-based; details: MDA-MB-231, 48 h; outline: as §1
BT-549 [5] = assay: Induction of intracellular Ca2+ concentration in human BT-549 cells at 150 to 500 nM after 3 hrs by Cal520-AM dye-based fluorescence assay; format: functional, cell-based; details: dose nM 150-500, time 3.0 hrs
Outline: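 BT-549 cells on coverslips at 60–80% confluency, loaded with 2.5 µM Cal-520 AM plus 0.2% Pluronic F-127 for 30 min at 37 °C, then washed. Imaged at 20× at T0 and 3 h after 150 or 500 nM compound, multiple fields. Per-cell corrected total fluorescence normalized to T0, versus DMSO; two-way ANOVA with Dunnett's test, n = 102–242 cells.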

[6] = Induction of intracellular Ca2+ concentration in human BT-549 cells at 150 nM after 2 hrs by Cal520-AM dye-based fluorescence assay relative to control; format: functional
Outline: (§2)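 BT-549 and MDA-MB-231 cells in 96-well optical plates at 60–80% confluency, loaded with 2.5 µM Cal-520 AM and 0.2% Pluronic F-127 for 30 min at 37 °C. Same field imaged at 4× at T0 and 2 h after 150 nM compound. Per-cell corrected total fluorescence normalized to T0; two-way ANOVA with Bonferroni test, n = 291–531 cells.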

MDA-MB-231 [7] = assay: Induction of intracellular Ca2+ concentration in human MDA-MB-231 cells at 150 nM after 2 hrs by Cal520-AM dye-based fluorescence assay; format: functional, cell-based; outline: as §2
HCC1806 = assay: Cytotoxicity against human HCC1806 cells assessed as reduction in cell viability after 48 hrs by SRB assay; format: functional, cell-based; details: HCC1806, 48 h; outline: as §1
CAL-51 = assay: Cytotoxicity against human CAL-51 cells assessed as reduction in cell viability after 48 hrs by SRB assay; format: functional, cell-based; details: CAL-51, 48 h; outline: as §1
HCC70 = assay: Cytotoxicity against human HCC70 cells assessed as reduction in cell viability after 48 hrs by SRB assay; format: functional, cell-based; details: HCC70, 48 h; outline: as §1
MDA-MB-468 = assay: Cytotoxicity against human MDA-MB-468 cells assessed as reduction in cell viability after 48 hrs by SRB assay; format: functional, cell-based; details: MDA-MB-468, 48 h; outline: as §1
SUM185PE = assay: Cytotoxicity against human SUM185PE cells assessed as reduction in cell viability after 48 hrs by SRB assay; format: functional, cell-based
Outline: (§3)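 Cells grown at 37 °C in humidified 5% CO2 and exposed to compounds for 48 h. Antiproliferative and cytotoxic effects read by sulforhodamine B staining of cell density. Concentration-response curves fit by four-parameter non-linear regression. IC50 taken as the concentration giving 50% reduction in cell density relative to DMSO vehicle.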

HCC1937 = assay: Cytotoxicity against human HCC1937 cells assessed as reduction in cell viability after 48 hrs by SRB assay; format: functional, cell-based; details: HCC1937, 48 h; outline: as §1
MDA-MB-453 = assay: Cytotoxicity against human MDA-MB-453 cells assessed as reduction in cell viability after 48 hrs by SRB assay; format: functional, cell-based; details: MDA-MB-453, 48 h; outline: as §3

Row | Compound | Ratio IC50 [1] | EC50 [2] | IC50 (Hs-578T) | IC50 (BT-549 [3]) | IC50 (MDA-MB-231 [4]) | Activity (BT-549 [5]) | fold change (FC) [6] | Activity (MDA-MB-231 [7]) | IC50 (HCC1806) | IC50 (CAL-51) | IC50 (HCC70) | IC50 (MDA-MB-468) | IC50 (SUM185PE) | IC50 (HCC1937) | IC50 (MDA-MB-453)
1 | C[C@]12CC[C@H](O)C[C@@H]1CC[C@@H]1[C@@H]2CC[C@]2(C)[C@@H](C3=CC(=O)OC3)CC[C@]12O | >8 | 2100 nM | 3600 nM | 3900 nM | > 30000 nM |  |  |  |  |  |  |  |  |  | 
2 | C[C@H]1O[C@H]2O[C@@H]3C[C@@H]4CC[C@@H]5[C@H](CC[C@]6(C)[C@@H](C7=CC(=O)OC7)CC[C@]56O)[C@@]4(C=O)C[C@H]3O[C@@]2(O)[C@H](O)[C@@H]1O | 13 | 300 nM | 120 nM | 49 nM | 630 nM |  |  |  |  |  |  |  |  |  | 
3 | C[C@H]1O[C@@H](O[C@@H]2C[C@@H]3CC[C@@H]4[C@H](CC[C@]5(C)[C@@H](C6=CC(=O)OC6)CC[C@]45O)[C@@]3(C=O)C[C@H]2O)[C@H](O)[C@H](O)[C@@H]1O | 7 | 2500 nM | 3900 nM | 1400 nM | 10000 nM |  |  |  |  |  |  |  |  |  | 
4 | C[C@H]1O[C@@H](O[C@H]2CC[C@@]3(CO)[C@@H](CC[C@@H]4[C@@H]3CC[C@]3(C)[C@@H](C5=CC(=O)OC5)CC[C@]43O)C2)[C@H](O)[C@H](O)[C@@H]1O | 10 | 500 nM | 380 nM | 121 nM | 1250 nM |  |  |  |  |  |  |  |  |  | 
5 | C[C@H]1O[C@@H](O[C@H]2CC[C@@]3(CO)[C@@H](CC[C@@H]4[C@@H]3CC[C@]3(C)[C@@H](C5=CC(=O)OC5)CC[C@]43O)C2)[C@H](O)[C@H](O)[C@@H]1O[C@@H]1O[C@H](CO)[C@@H](O)[C@H](O)[C@H]1O | 14 | 600 nM | 300 nM | 70 nM | 980 nM |  |  |  |  |  |  |  |  |  | 
6 | C[C@@H]1C[C@H](O)[C@]2(O)O[C@@H]3C[C@@]4(C=O)[C@@H](CC[C@@H]5[C@@H]4CC[C@]4(C)[C@@H](C6=CC(=O)OC6)CC[C@]54O)C[C@H]3O[C@@H]2O1 [CALOTROPIN] | 15 | 360 nM | 60 nM | 30 nM | 440 nM | Active | 2 | Active |  |  |  |  |  |  | 
7 | C[C@]12CC[C@H]3[C@@H](CC[C@H]4C[C@@H](O)CC[C@@]43CO)[C@@]1(O)CC[C@@H]2C1=CC(=O)OC1 [COROGLAUCIGENIN] | 9 | 1100 nM | 1800 nM | 2300 nM | 20000 nM |  |  |  |  |  |  |  |  |  | 
8 | C[C@]12CC[C@H](O[C@@H]3O[C@H](CO)[C@@H](O)[C@H](O)[C@H]3O)C[C@@H]1CC[C@@H]1[C@@H]2CC[C@]2(C)[C@@H](C3=CC(=O)OC3)CC[C@]12O [DESGLUCOUZARIN] | 6 | 1100 nM | 1570 nM | 1800 nM | 10000 nM |  |  |  |  |  |  |  |  |  | 
9 | C[C@H]1O[C@@H](O[C@H]2[C@@H](O)C[C@H](O[C@H]3[C@@H](O)C[C@H](O[C@H]4CC[C@@]5(C)[C@H](CC[C@@H]6[C@@H]5C[C@@H](O)[C@]5(C)[C@@H](C7=CC(=O)OC7)CC[C@]65O)C4)O[C@@H]3C)O[C@@H]2C)C[C@H](O)[C@@H]1O [DIGOXIN] |  |  | 69 nM | 51 nM | 480 nM |  |  |  | 280 nM | 130 nM | 640 nM | 230 nM | 280 nM | 550 nM | 230 nM
10 | C[C@@H]1C[C@@]2(N=CCS2)[C@]2(O)O[C@@H]3C[C@@]4(C=O)[C@@H](CC[C@@H]5[C@@H]4CC[C@]4(C)[C@@H](C6=CC(=O)OC6)CC[C@]54O)C[C@H]3O[C@@H]2O1 [USCHARIN] | 7 | 910 nM | 34 nM | 14.6 nM | 102 nM |  |  |  |  |  |  |  |  |  | 
